Reference: article PMC10466730 (Cancer cell, 2023)
pIC50, pKd: −log10 of the molar value. Where two headings read alike, the source gives them in different places. Each block holds one compound with its values, some of them ahead of it.

Experiments:
CK1α = CK1α (Homo sapiens, UniProt P48729+Q96SW2); experiment: Western blot of CK1α in MOLM-13 cells; assay type: cell-based; conditions: for CK1α degradation (Western blot): MOLM-13
Method in brief: (§1)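 MOLM-13 cells (1 × 10⁶) were treated 24 h with test compound diluted from DMSO stocks. Cells were pelleted, washed with PBS, lysed in Laemmli buffer by vortexing for 10 min, and boiled at 95 °C for 5 min. Lysates were resolved on 4–15% gradient SDS-PAGE, transferred to PVDF and immunoblotted with target-specific antibodies.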

IKZF2 = IKZF2 (Homo sapiens, UniProt Q96SW2+Q9UKS7); experiment: Western blot of IKZF2 in MOLM-13 cells; assay type: cell-based; conditions: MOLM-13, 24 h
IKZF2, sequence (Q9UKS7 whole entry): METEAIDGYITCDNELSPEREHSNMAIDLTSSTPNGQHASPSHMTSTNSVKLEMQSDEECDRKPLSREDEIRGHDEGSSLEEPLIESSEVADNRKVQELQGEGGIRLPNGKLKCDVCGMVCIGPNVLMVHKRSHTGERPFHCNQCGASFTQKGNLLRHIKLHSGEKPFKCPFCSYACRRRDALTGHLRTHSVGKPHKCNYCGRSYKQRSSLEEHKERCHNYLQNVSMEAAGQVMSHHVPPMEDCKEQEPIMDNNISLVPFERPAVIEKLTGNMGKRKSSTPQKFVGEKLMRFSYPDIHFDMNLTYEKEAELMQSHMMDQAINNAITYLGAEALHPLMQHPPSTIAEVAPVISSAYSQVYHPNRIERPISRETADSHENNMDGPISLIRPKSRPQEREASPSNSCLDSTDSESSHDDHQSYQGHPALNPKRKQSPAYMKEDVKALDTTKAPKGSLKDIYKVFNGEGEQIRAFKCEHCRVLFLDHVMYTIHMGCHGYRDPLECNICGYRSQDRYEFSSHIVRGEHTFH
IKZF2, sequence (Q96SW2 whole entry): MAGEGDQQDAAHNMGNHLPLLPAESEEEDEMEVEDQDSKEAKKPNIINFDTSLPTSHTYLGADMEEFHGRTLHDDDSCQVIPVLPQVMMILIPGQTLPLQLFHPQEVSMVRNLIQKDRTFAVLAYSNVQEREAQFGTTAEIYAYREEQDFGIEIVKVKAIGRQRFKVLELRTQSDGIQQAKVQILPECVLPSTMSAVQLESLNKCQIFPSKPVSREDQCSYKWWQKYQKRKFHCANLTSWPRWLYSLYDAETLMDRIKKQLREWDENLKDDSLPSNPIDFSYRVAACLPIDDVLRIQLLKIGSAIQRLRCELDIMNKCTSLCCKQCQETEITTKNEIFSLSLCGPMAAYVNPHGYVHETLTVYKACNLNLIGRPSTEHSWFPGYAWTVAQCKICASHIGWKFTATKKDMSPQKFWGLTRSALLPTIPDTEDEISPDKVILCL
IKZF2, sequence (Q16531 whole entry partner): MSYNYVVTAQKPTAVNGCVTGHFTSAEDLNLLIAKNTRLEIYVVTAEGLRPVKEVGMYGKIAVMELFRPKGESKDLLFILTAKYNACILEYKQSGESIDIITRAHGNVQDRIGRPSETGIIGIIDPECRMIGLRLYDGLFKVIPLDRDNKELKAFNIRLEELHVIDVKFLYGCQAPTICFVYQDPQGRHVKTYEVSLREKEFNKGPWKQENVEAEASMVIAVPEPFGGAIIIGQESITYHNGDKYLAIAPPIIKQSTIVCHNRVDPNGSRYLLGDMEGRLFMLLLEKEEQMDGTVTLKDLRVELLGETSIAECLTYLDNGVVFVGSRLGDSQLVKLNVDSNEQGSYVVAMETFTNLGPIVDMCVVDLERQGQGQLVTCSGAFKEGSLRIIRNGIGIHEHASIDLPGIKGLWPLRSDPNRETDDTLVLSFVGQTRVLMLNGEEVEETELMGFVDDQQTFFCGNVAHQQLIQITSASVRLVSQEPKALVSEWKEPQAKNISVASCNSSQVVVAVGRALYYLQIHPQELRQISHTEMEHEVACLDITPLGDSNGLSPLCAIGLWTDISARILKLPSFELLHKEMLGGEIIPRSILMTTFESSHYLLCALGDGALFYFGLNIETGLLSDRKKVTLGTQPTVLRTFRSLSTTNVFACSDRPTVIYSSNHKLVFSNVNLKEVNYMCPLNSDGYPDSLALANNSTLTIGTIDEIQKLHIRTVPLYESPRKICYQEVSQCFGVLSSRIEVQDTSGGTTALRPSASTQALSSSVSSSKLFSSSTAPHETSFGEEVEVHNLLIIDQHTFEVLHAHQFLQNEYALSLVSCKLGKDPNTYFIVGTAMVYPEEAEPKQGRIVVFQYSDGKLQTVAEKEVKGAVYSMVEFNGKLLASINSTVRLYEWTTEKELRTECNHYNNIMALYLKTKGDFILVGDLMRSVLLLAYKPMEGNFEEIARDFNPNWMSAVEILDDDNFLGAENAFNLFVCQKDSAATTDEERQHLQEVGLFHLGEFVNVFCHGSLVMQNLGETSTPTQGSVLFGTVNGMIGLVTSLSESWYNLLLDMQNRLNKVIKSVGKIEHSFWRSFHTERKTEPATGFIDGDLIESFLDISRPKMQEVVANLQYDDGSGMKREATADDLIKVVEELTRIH
Method in brief: as §1

MOLM-13 cells [1] = experiment: Viability assay in MOLM-13 cells; assay type: cell-based, human; conditions: MOLM-13, 72 h; for cellular growth inhibition: unlike lenalidomide, Figure 1E; for pIC50: Homo sapiens
Method in brief: (§2)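 Human AML cell lines were plated at 10,000 cells per well with increasing test compound up to 100 μM for 72 h at 37 °C, 5% CO₂. CellTiter-Glo was added 1:1 for 15 min at room temperature and luminescence was read; MTT was used as an alternative read-out. Percent viability was fitted by non-linear regression to give IC50. Three independent experiments, triplicates.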

panel of AML cell lines = experiment: Viability assay in a panel of AML cell lines; assay type: cell-based, human; conditions: AML cell lines with various oncogenic mutations, 72 h
Method in brief: as §2

[2] = test system: MLL-AF9 leukemic bone marrow Crbn^I391V cells; experiment: Viability assay in MLL-AF9 leukemic bone marrow Crbn^I391V cells; assay type: cell-based; conditions: Mus musculus, MLL-AF9, 72 h, read-out: IC50 (proliferation)
[3] = test system: normal bone marrow Crbn^I391V cells; experiment: Viability assay in normal bone marrow Crbn^I391V cells; assay type: cell-based; conditions: Mus musculus, 72 h, read-out: IC50 (proliferation)
AML PDX cells = experiment: Viability assay in AML PDX cells; assay type: cell-based, human; conditions: read-out: IC50 (viability); two AML PDX samples, 2 days, Figure 5D
Method in brief: (§3)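 AML PDX cells or normal human bone marrow cells were plated at 10,000 cells per well with increasing test compound concentrations and cultured for 2 days at 37 °C, 5% CO₂. Viability was read by CellTiter-Glo luminescence or MTT absorbance, normalized to percent viability, and fitted by non-linear regression.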

[4] = test system: healthy bone marrow cells; experiment: Viability assay in healthy bone marrow cells; assay type: cell-based; conditions: Homo sapiens, Bone marrow cell, 48 h, read-out: IC50 (viability)
Method in brief: as §3

CK1α-GFP fusion protein = CK1α-GFP fusion protein (Homo sapiens, UniProt P48729+Q96SW2); experiment: Flow cytometry degradation assay, HEK293T CK1α-GFP; assay type: cell-based; conditions: 5 h
[5] = molecular target: IKZF2(zinc finger 2)-GFP fusion protein (Homo sapiens, UniProt Q96SW2+Q9UKS7); experiment: Flow cytometry degradation assay, HEK293T IKZF2; assay type: cell-based; conditions: HEK293T IKZF2(zinc finger 2)-GFP, 24 h
IKZF1(zinc finger 2)-GFP = IKZF1(zinc finger 2)-GFP (Homo sapiens, UniProt Q13422); experiment: Flow cytometry degradation assay, HEK293T IKZF1; assay type: cell-based; conditions: HEK293T IKZF1(zinc finger 2)-GFP
GSPT1-GFP = GSPT1-GFP (Homo sapiens, UniProt P15170+Q96SW2); experiment: Flow cytometry degradation assay, HEK293T GSPT1-GFP; assay type: cell-based
CRBN = CRBN (Homo sapiens, UniProt Q96SW2); experiment: HTR-FRET Cereblon binding assay
CRBN, sequence (Q96SW2 whole entry): as the sequence (Q96SW2 whole entry) above

[6] = molecular target: His-CULT and streptactin-CK1α (Homo sapiens, UniProt P48729+Q96SW2); experiment: AlphaScreen ternary complex between CRBN and CK1α; assay type: binding; conditions: compared with lenalidomide
His-CULT and streptactin-CK1α, sequence (Q96SW2 318-426 limits assumed): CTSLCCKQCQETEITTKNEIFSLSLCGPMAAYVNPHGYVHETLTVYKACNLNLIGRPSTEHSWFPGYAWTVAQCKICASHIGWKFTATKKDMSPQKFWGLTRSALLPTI
His-CULT and streptactin-CK1α, sequence (P48729 whole entry): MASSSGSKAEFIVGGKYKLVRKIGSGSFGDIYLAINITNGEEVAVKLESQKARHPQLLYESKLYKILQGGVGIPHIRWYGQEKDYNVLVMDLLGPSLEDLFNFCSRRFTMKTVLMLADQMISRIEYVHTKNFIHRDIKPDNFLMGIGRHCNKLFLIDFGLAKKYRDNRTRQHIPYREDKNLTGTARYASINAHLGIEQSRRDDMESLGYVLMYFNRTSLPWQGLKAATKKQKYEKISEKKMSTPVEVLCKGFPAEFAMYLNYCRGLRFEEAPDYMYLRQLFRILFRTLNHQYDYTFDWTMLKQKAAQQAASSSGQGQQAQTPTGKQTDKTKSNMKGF
Method in brief: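 CK1α–CRBN ternary complex by AlphaScreen in 1× AlphaScreen buffer (3× stock: 150 mM HEPES pH 7.4, 450 mM NaCl, 0.3% BSA, 0.03% Tween 20). Streptactin-CK1α (600 nM solution) and CULT (500 nM solution) were mixed with a 2-fold serial dilution of test compound in 3% DMSO/buffer, in triplicate, for 1 h at 25 °C. Streptactin acceptor and nickel chelate donor beads were then added for 1 h at 25 °C in the dark before reading.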

IKZF1 = IKZF1 (Homo sapiens, UniProt Q13422); experiment: Western blot of IKZF1 in MOLM-13 cells; assay type: cell-based; conditions: MOLM-13, 24 h
Method in brief: as §1

IKZF3 = IKZF3 (Homo sapiens, UniProt Q9UKT9); experiment: Western blot of IKZF3 in MOLM-13 cells; assay type: cell-based; conditions: MOLM-13, 24 h
Method in brief: as §1

IKZF4 = IKZF4 (Homo sapiens, UniProt Q9H2S9); experiment: Western blot of IKZF4 in MOLM-13 cells; assay type: cell-based; conditions: MOLM-13, 24 h
Method in brief: as §1

GSPT1 = GSPT1 (Homo sapiens, UniProt P15170+Q96SW2); experiment: Western blot of endogenous GSPT1; assay type: cell-based; conditions: degradation at micromolar concentrations, Figure S2D
MOLM-13 cells [7] = experiment: Quantitative global proteomics in MOLM-13 cells; assay type: cell-based, human; conditions: 50 nM, 2 h
MOLM-13 cells [8] = experiment: Flow cytometry for apoptosis and differentiation in MOLM-13 cells; assay type: cell-based, human; conditions: MOLM-13, 10 nM and 100 nM, 2 days
Method in brief: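 MOLM-13 cells were treated 48 h. For differentiation, cells were stained 20 min in the dark in 2% FBS RPMI for CD13-FITC/CD33-APC or CD14-FITC/CD11b-APC. Mean ± SEM of three experiments; Student's t test.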

MLL-AF9 Crbn^I391V cells [9] = experiment: Flow cytometry for apoptosis and differentiation in MLL-AF9 Crbn^I391V cells; assay type: cell-based, mouse; conditions: 10 nM, 24 h post treatment, dependent on humanized CRBN
[10] = test system: MLL-AF9 Crbn^I391V leukemic cells; experiment: Colony assay of MLL-AF9 Crbn^I391V leukemic cells; assay type: cell-based, mouse; conditions: 10 nM, M3434 methylcellulose
Method in brief: (§4)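 Murine cells were plated on MethoCult M3434 methylcellulose with test compound: 500 sorted LSK cells from Crbn^I391V mice, or 1000 bone marrow cells from MLL-AF9 Crbn^I391V leukemic mice. Colonies were counted after 5 days and normalized. Cells came from n=3 mice. Mean ± SEM of biological replicates from two experiments.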

[11] = test system: LSK cells from Crbn^I391V mice; experiment: Colony assay of Crbn^I391V LSK cells; assay type: cell-based, mouse; conditions: 10 nM, M3434 methylcellulose
Method in brief: as §4

[12] = test system: primary AML patient samples; experiment: Colony assay of primary AML patient samples; assay type: cell-based, human; conditions: 10 nM, n = 8, compared to healthy adult bone marrow or cord blood cells
Method in brief: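 Primary AML patient cells, normal bone marrow or cord blood CD34+ HSPCs were plated at 5000 cells on methylcellulose with test compound. Colonies were counted after 7 days and normalized to control. Mean ± SEM of samples from more than three experiments.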

[13] = test system: MOLM-13 and MOLM-14 cells; experiment: Combination viability assay with other AML drugs; assay type: cell-based, human; conditions: 72 h
Method in brief: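 MOLM-13 cells were co-treated with test compound plus midostaurin or cytarabine for 72 h. Viability was read by CellTiter-Glo luminescence. A representative of three independent experiments is shown, mean ± SEM of triplicates.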

Pharmacokinetics in mice = assay type: in vivo, mouse; conditions: plasma, ip
Method in brief: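 Single intraperitoneal doses in DMSO: one test compound at 5 or 50 mg/kg in male CD1 mice, another at 223 mg/kg in female Crbn^I391V mice. Plasma was collected at set times and compound levels were measured by HPLC.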

MLL-AF9 Crbn^I391V cells [14] = experiment: Pharmacodynamics in BL6 mice transplanted with MLL-AF9 Crbn^I391V cells; assay type: in vivo, mouse
MLL-AF9 Crbn^I391V cells [15] = experiment: Efficacy in BL6 mice transplanted with MLL-AF9 Crbn^I391V cells; assay type: in vivo
MOLM-13 cells [16] = experiment: Efficacy in NSG mice transplanted with MOLM-13 cells; assay type: in vivo; conditions: for survival: vs DMSO
AML PDX#2 = experiment: Efficacy in NSG mice transplanted with AML PDX; assay type: in vivo, mouse
Solubility in DMSO = assay type: physicochemical
[17] = Toxicity in the hematopoietic system of Crbn^I391V mice; assay type: in vivo, mouse; conditions: four rounds of 223 mg/kg, weekly
Method in brief: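 Female Crbn^I391V mice aged 8–12 weeks received DMSO or 223 mg/kg test compound once weekly for four rounds. They were sacrificed 4 weeks later. Blood was analysed on a hematology analyser, and stem/progenitor compartments were assessed by flow cytometry.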

MLL-AF9 Crbn^I391V cells [18] = experiment: Efficacy in Crbn^I391V mice transplanted with MLL-AF9 Crbn^I391V cells; assay type: in vivo, mouse; conditions: 223 mg/kg weekly, non-irradiated Crbn^I391V mice
[19] = read-out: IC50 (cell viability)

CK1α, sequence (P48729 whole entry): as above
CK1α, sequence (Q96SW2 whole entry): as the sequence (Q96SW2 whole entry) above
CK1α, sequence (Q16531 whole entry partner): as the sequence (Q16531 whole entry partner) above

CK1α degradation (Western blot) (CK1α): but not CH2-DEG-35 efficiently degraded
Compound: COc1ccc2cc(CNc3ccc4c(c3)CN(C3CCC(=O)NC3=O)C4=O)ccc2c1 (stereo not shown) [CH2-DEG-35, 3-(5-(((6-methoxynaphthalen-2-yl)methyl)amino)-1-oxoisoindolin-2-yl)piperidine-2,6-dione]

IKZF2 degradation (Western blot) (IKZF2): rescued IKZF2 and CK1α degradation
CK1α degradation (Western blot) (CK1α): rescued IKZF2 and CK1α degradation
Compound: COc1ccc2cc(C(=O)Nc3ccc4c(c3)CN(C3CCC(=O)N(C)C3=O)C4=O)ccc2c1 (stereo not shown) [Me-DEG-35, 6-methoxy-N-(2-(1-methyl-2,6-dioxopiperidin-3-yl)-1-oxoisoindolin-5-yl)-2-naphthamide]

IKZF2 degradation (Western blot) (IKZF2): dose-dependent degradation
Compound: O=C1CCC(N2Cc3cc(NC(=O)c4ccc5ccccc5c4)ccc3C2=O)C(=O)N1 (stereo not shown) [DEG-9, N-(2-(2,6-dioxopiperidin-3-yl)-1-oxoisoindolin-5-yl)-2-naphthamide]
cellular growth inhibition (MOLM-13 cells [1]): inhibited cellular growth

Compound: COc1ccc2cc(C(=O)Nc3ccc4c(c3)CN(C3CCC(=O)NC3=O)C4=O)ccc2c1 (stereo not shown) [DEG-35, N-(2-(2,6-dioxopiperidin-3-yl)-1-oxoisoindolin-5-yl)-6-methoxy-2-naphthamide]
pIC50 (MOLM-13 cells [1]; [19]): 8.30
pIC50 (MOLM-13 cells [1]; read-out: IC50 (viability)): 8.24
cellular growth inhibition (MOLM-13 cells [1]): inhibited cellular growth
IC50 values (growth) (panel of AML cell lines): single digit nM to low μM
pIC50 [2]: 8.04
pIC50 [3]: 7.00
pIC50 (AML PDX cells): 8.28
pIC50 [4]: 7.80
DCmax CK1α (CK1α-GFP fusion protein): 84%
DCmax IKZF2 [5]: 92%
DCmax IKZF1-GFP (IKZF1(zinc finger 2)-GFP): 12%
DCmax GSPT1-GFP (GSPT1-GFP): 24%
pKd (CRBN): 6.33
ternary complex between CRBN and CK1α [6]: significantly stronger ternary complex
IKZF2 degradation (Western blot) (IKZF2): efficiently degraded IKZF2
CK1α degradation (Western blot) (CK1α): efficiently degraded CK1α
concentrations depleting CK1α (as low as) (CK1α; MOLM-13, 24 h, Western blot): 1 to 10 nM
activity against IKZF1 (Western blot) (IKZF1): limited activity
activity against IKZF3 (Western blot) (IKZF3): limited activity
activity against IKZF4 (Western blot) (IKZF4): limited activity
endogenous GSPT1 degradation (Western blot) (GSPT1): limited degradation at nanomolar concentrations
CK1α rank in global proteomics (MOLM-13 cells [7]): most significantly downregulated protein
apoptosis induction and myeloid differentiation (MOLM-13 cells [8]): significant dose-dependent apoptosis induction and myeloid differentiation
apoptosis and myeloid differentiation (MLL-AF9 Crbn^I391V cells [9]): resulted in apoptosis and myeloid differentiation at nanomolar concentrations
reduction of colonies [10]: half
LSK derived colonies [11]: not affected
colony formation [12]: reduced colony formation
sensitivity to DEG-35 on co-treatment with cytarabine [13]: more sensitive
sensitivity to DEG-35 on co-treatment with midostaurin [13]: more sensitive
half-life (Pharmacokinetics in mice; male, CD1, mouse): 2.5 h
degradation of CK1α and IKZF2 in leukemic cells from bone marrow and spleen (MLL-AF9 Crbn^I391V cells [14]; single dose 50 mg/kg, 24 h and 72 h): efficient degradation of CK1α and IKZF2
body weight (MLL-AF9 Crbn^I391V cells [15]; 50 mg/kg): without overt weight loss
leukemia progression (MLL-AF9 Crbn^I391V cells [15]; 50 mg/kg, vs DMSO): delayed leukemia progression
body weight (MOLM-13 cells [16]; 50 mg/kg): without overt weight loss
disease burden (spleen and liver weights) (MOLM-13 cells [16]; 50 mg/kg): decreased spleen and liver weights
survival (MOLM-13 cells [16]; 50 mg/kg): significantly prolonged survival
survival (AML PDX#2; AML PDX#2, DEG-35 vs DMSO): significant prolonged survival

Compound: COc1cccc2c1OCC(C(=O)Nc1ccc3c(c1)CN(C1CCC(=O)NC1=O)C3=O)=C2 (stereo not shown) [DEG-77, N-(2-(2,6-dioxopiperidin-3-yl)-1-oxoisoindolin-5-yl)-8-methoxy-2H-chromene-3-carboxamide]
pIC50 (MOLM-13 cells [1]; [19]): 8.40
IKZF2 degradation (Western blot) (IKZF2): maintained comparable activity
CK1α degradation (Western blot) (CK1α): maintained comparable activity
half-life (Pharmacokinetics in mice; female, Crbn^I391V, mouse, 223 mg/kg): 16.9 h
increase in solubility in DMSO compared to DEG-35 (Solubility in DMSO): 10 fold
degradation of IKZF2, CK1α, GSPT1 in bone marrow and splenic leukemic cells (MLL-AF9 Crbn^I391V cells [14]; one injection 223 mg/kg, 24, 48 and 72 h): degradation of IKZF2 and CK1α but not GSPT1
body weight (MLL-AF9 Crbn^I391V cells [15]; 223 mg/kg weekly): without loss of total body weight
survival (MLL-AF9 Crbn^I391V cells [15]; 223 mg/kg weekly, vehicle 35 days): 66 days
leukemia progression in secondary transplant (MLL-AF9 Crbn^I391V cells [15]; cells from mice treated in the primary transplant): pronounced delay in leukemia progression
survival (MOLM-13 cells [16]; 223 mg/kg weekly): increased survival
survival (AML PDX#2; 223 mg/kg weekly from 4 weeks post-transplant): significant extension of survival
engraftment of PDX cells in the bone marrow (AML PDX#2; after a single injection, >85% prior to treatment): around 40%
WBC counts [17]: modest reduction of WBC counts
platelets and RBC counts [17]: remained unchanged
stem cell compartment frequency [17]: reduced HSC and MPP1 frequency
survival (MLL-AF9 Crbn^I391V cells [18]): significant increase in survival
